# Active and inactive are the calls of the source.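 The calls were made as follows, unless noted: active = GFP response above 150% of the DMSO level; inconclusive = fewer than 70 events counted for a yeast strain; inactive = the rest.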
# What was measured:
# [1] = RPL19A-GFP modulators, yeast TOR pathway, confirmation, cell-based, S. cerevisiae, flow cytometry, cherry picks, mother/daughter gates (AID 2270;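 active = GFP response below 50% of the DMSO control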); details: S. cerevisiae RPL19A-GFP strain, 3 h, at 10 µM, stronger effect = lower value, 100 = same GFP as DMSO wells
# [2] = LAP4-GFP expression modulators in yeast, confirmation, cell-based, cherry picks, flow cytometry, mother/daughter gates (AID 2271;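 active = GFP response above 150% of the DMSO control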;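 also: ratio of sample to DMSO plate mean so 100% equals DMSO level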); details: S. cerevisiae LAP4-GFP strain, 3 h, at 10 µM, stronger effect = higher value, 100 means same as DMSO control
# In short: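 Material – Alexa Fluor 633-labelled Saccharomyces cerevisiae GFP-fusion strain, single-plex · Incubation – compound exposure 3 h at 30 °C, end-over-end rotation · Measured by – GFP by flow cytometry · Measure – median GFP fluorescence as percent of plate-mean DMSO wells · Control set – positive rapamycin (400 ng/mL), negative DMSO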
# [3] = modulators of MEP2-GFP levels in yeast, confirmation, S. cerevisiae, flow cytometry GFP, cherry picks (AID 2272;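 active = GFP response above 150% of the DMSO control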;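 also: ratio of well signal to plate DMSO mean so 100% equals DMSO level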); details: S. cerevisiae MEP2-GFP strain, 3 h, at 10 µM, stronger effect = higher value
# [4] = AGP1-GFP expression modulators, hit retest, confirmation, cell-based, flow cytometry, S. cerevisiae, cherry picks (AID 2273);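 also: median GFP channel fluorescence over the whole cell population gate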; details: S. cerevisiae AGP1-GFP strain, 3 h, at 10 µM
# [5] = modulators of CIT2-GFP expression in yeast, confirmation, S. cerevisiae, GFP fusion, cherry picks, mother/daughter gates (AID 2274); details: S. cerevisiae CIT2-GFP strain, flow cytometry, 3 h, at 10 µM, stronger effect = higher value
# [6] = measured here: daughter cell gate
# [7] = measured here: mother cell gate
# [8] = measured here: daughter cell gate response
# [9] = measured here: mother cell gate response
SMILES,GFP response vs DMSO [1],"GFP response vs DMSO [1, 6] [%]","GFP response vs DMSO [1, 7] [%]",GFP response relative to DMSO [2],"GFP response relative to DMSO [2, 8] [%]","GFP response relative to DMSO [2, 9] [%]",GFP response vs DMSO [3],"GFP response, % of DMSO [4]","GFP response, % of DMSO [5]","GFP response, % of DMSO [5, 6] [%]","GFP response, % of DMSO [5, 7] [%]"
CCCn1c(=N)c(C(=O)NC2CCCC2)cc2c(=O)n3cccc(C)c3nc21,100% (inactive),85.2,78,96.2% (inactive),100,99.3,104% (inactive),104% (inactive),104% (inactive),–,–
CCc1ccc(NC(=O)c2nc(S(=O)(=O)Cc3ccccc3)ncc2Cl)cc1,94.8% (inactive),94.2,93.8,126% (inactive),118,124,97.5% (inactive),96% (inactive),87.8% (inactive),90.9,82.8
COc1ccc(CN2CCN(c3ncccn3)CC2)c(C)c1C,96.2% (inactive),98.1,95.2,100% (inactive),101,100,99.3% (inactive),100% (inactive),100% (inactive),101,102
O=C(Nc1c(-c2ccccc2)nc2ccccn12)c1ccco1,100% (inactive),102,99.8,99.2% (inactive),94.4,96.1,98.3% (inactive),98.9% (inactive),103% (inactive),–,106
O=C(/C=C/c1ccccc1)C1=C(O)C(=O)N(CCO)C1c1cccc([N+](=O)[O-])c1 (configuration not stated),99.8% (inactive),99.3,100,97.7% (inactive),101,97.4,101% (inactive),103% (inactive),100% (inactive),101,99.3
COc1cccc(C(=O)N/N=C(\CC(C)C)c2ccccc2)c1,97.8% (inactive),97,97.7,100% (inactive),101,102,103% (inactive),98.4% (inactive),101% (inactive),103,103
CC(=O)Nc1ccc(NC(=O)c2ccccc2F)cc1,99.8% (inactive),100,98.6,94.4% (inactive),94.2,94.1,99% (inactive),100% (inactive),103% (inactive),101,99.3
CCCCOc1c(Br)cc(/C=C2\N=C(C)OC2=O)cc1OCC,97.8% (inactive),98.4,97.7,106% (inactive),102,106,100% (inactive),101% (inactive),98.3% (inactive),99.1,98.5
O=C1c2ccccc2C(=O)c2c([N+](=O)[O-])ccc(O)c21,82.2% (inactive),91.2,74.2,122% (inactive),114,124,110% (inactive),106% (inactive),92.2% (inactive),93.7,82.8
CCCc1[nH]nc2c1C(c1ccc(OC(=O)N3CCOCC3)cc1)C(C#N)=C(N)O2 (configuration not stated),98.2% (inactive),97.1,96.4,97.9% (inactive),94.4,94,100% (inactive),102% (inactive),101% (inactive),–,–
Cc1cccc(C)c1NC(=O)c1nc(S(=O)(=O)Cc2ccccc2)ncc1Cl,97.1% (inactive),96.4,95.8,102% (inactive),101,101,101% (inactive),102% (inactive),94.4% (inactive),92.3,93.8
CNC(=O)/C(C#N)=C/c1c(N2CCCCCC2)nc2ccccn2c1=O,98.7% (inactive),100,98.2,104% (inactive),104,106,112% (inactive),98.6% (inactive),108% (inactive),110,108
COc1ccc2c(c1)C=Cc1ccccc1O2,98.4% (inactive),97.6,99.5,99.2% (inactive),99.2,99.3,98.3% (inactive),95.6% (inactive),104% (inactive),106,102
O=C(CN1CCCC1)Nc1cc(C(F)(F)F)cc(C(F)(F)F)c1,101% (inactive),110,100,98.9% (inactive),102,98.4,68.3% (inactive),102% (inactive),98.6% (inactive),99.3,97.1
CCn1cc(/C=C/c2cc[n+](C)cc2)c2ccccc21,105% (inactive),101,107,117% (inactive),119,117,154% (inactive),108% (inactive),–,–,–
CC(C)COC(=O)NCC12C=CC(O1)C1C(=O)N(c3ccc(Cl)cc3)C(=O)C12 (configuration not stated),99.6% (inactive),99.5,98.4,98.9% (inactive),101,99.5,106% (inactive),107% (inactive),101% (inactive),101,102
Cc1ccc(N2C(=O)C3C4C=CC(CNC(=S)N5CCN(c6ccccc6)CC5)(O4)C3C2=O)cc1 (configuration not stated),102% (inactive),101,101,89% (inactive),94.1,92.1,100% (inactive),96.5% (inactive),110% (inactive),105,113
COc1ccc(CNC(=O)c2c(O)c3ccccc3n(C)c2=O)cc1OC,96.9% (inactive),97.8,96.7,90.6% (inactive),92.9,91.3,110% (inactive),99.1% (inactive),103% (inactive),105,103
COc1ccc(C(=O)c2nccc3ccccc23)cc1,96.8% (inactive),86.1,91.3,106% (inactive),104,99.3,96.2% (inactive),100% (inactive),98.3% (inactive),–,–
COC(=O)c1ccc(/C=C/C(=O)c2ccc(OC)c(OC)c2)cc1,101% (inactive),101,99.6,113% (inactive),110,117,104% (inactive),102% (inactive),104% (inactive),106,102

SMILES,GFP response vs DMSO [1],"GFP response vs DMSO [1, 6] [%]","GFP response vs DMSO [1, 7] [%]",GFP response relative to DMSO [2],"GFP response relative to DMSO [2, 8] [%]","GFP response relative to DMSO [2, 9] [%]",GFP response vs DMSO [3],"GFP response, % of DMSO [4]","GFP response, % of DMSO [5]","GFP response, % of DMSO [5, 6] [%]","GFP response, % of DMSO [5, 7] [%]"
Cc1cc(NCCN2CCOCC2)n2nc(C)c(-c3ccc(Cl)cc3)c2n1,97.1% (inactive),97,95.8,106% (inactive),101,109,108% (inactive),98.4% (inactive),100% (inactive),99.3,99.3
O=C(O)Cc1ccc2ccc3ccccc3c2c1,96.8% (inactive),92.8,97.8,106% (inactive),105,105,102% (inactive),96.1% (inactive),104% (inactive),99.7,104
O=S(=O)(c1cccc(C(F)(F)F)c1)c1ccc(O)cn1,98.8% (inactive),99.4,98.5,96.7% (inactive),99.2,95.1,100% (inactive),94.7% (inactive),104% (inactive),106,103
Cc1ccc(S(=O)(=O)N(CC(=O)Nc2cccnc2)c2ccccc2C)cc1,104% (inactive),100,105,97% (inactive),95.9,97.3,105% (inactive),98.6% (inactive),94.4% (inactive),92,94.4
COc1ccc(S(=O)(=O)N2Cc3ccccc3CC2C(=O)O)cc1OC (configuration not stated),97% (inactive),97,97.1,98.8% (inactive),96.5,98.5,104% (inactive),102% (inactive),99.3% (inactive),100,99.1
COC(=O)C1=C(C)NC(C)=C(C(=O)OC)C1c1ccc(OC(=O)c2oc3ccccc3c2C)c(OC)c1,98.8% (inactive),98.1,98.8,90% (inactive),90.4,89.9,98.8% (inactive),103% (inactive),103% (inactive),102,104
CNc1nc(-c2ccccc2)cc(C(F)(F)F)c1C#N,97.4% (inactive),95.3,92.9,96.2% (inactive),95.6,93.1,104% (inactive),102% (inactive),102% (inactive),99.7,98.7
COc1ccc(CCN2C(=O)c3cccc4cccc(c34)C2=O)cc1OC,104% (inactive),100,104,95.7% (inactive),99.1,97.3,101% (inactive),105% (inactive),100% (inactive),101,96.8
O=[N+]([O-])c1cc(/C=N/O)ccc1Oc1ccccc1Cl,76.7% (inactive),75.3,70.2,146% (inactive),106,134,146% (inactive),135% (inactive),155% (active),–,–
CCOC(=O)C1(Cc2ccccc2Cl)CCN(C(=O)CCn2ccnc2C)CC1,96.6% (inactive),97.3,97.2,101% (inactive),104,99.5,99.5% (inactive),100% (inactive),97.8% (inactive),98.3,98
CSc1ccc(/C=C/C(=O)c2c(O)cc(C)oc2=O)cc1,105% (inactive),106,103,131% (inactive),125,135,120% (inactive),96.3% (inactive),–,–,–
Cc1ccc(C(=O)Sc2cccccc2=O)cc1,101% (inactive),99.4,99,313% (active),281,315,132% (inactive),104% (inactive),90.9% (inactive),93.7,84.8
O=C(Nc1nc(-c2ccccc2)cs1)c1cccc([N+](=O)[O-])c1,102% (inactive),100,94.5,101% (inactive),95.9,95.2,105% (inactive),108% (inactive),98.8% (inactive),–,–
O=C(Nc1ccc(F)cc1)c1cc2cc(Cl)ccc2[nH]1,97% (inactive),96.9,96.2,101% (inactive),97.6,94,100% (inactive),102% (inactive),99.7% (inactive),–,92.6
Cc1ccc(/C=N/NC(=O)c2ccccn2)s1,99.2% (inactive),97.1,97,99.5% (inactive),95.9,99.4,101% (inactive),95.1% (inactive),94.4% (inactive),93.8,94.4
COc1ccc(-c2nnc(NC(=O)c3ccc([N+](=O)[O-])o3)o2)c(OC)c1,101% (inactive),100,101,95.4% (inactive),92.8,96.1,100% (inactive),98% (inactive),105% (inactive),105,103
C=CCNC(=O)/C(C#N)=C/c1c(N2CC(C)OC(C)C2)nc2ccccn2c1=O (configuration not stated),98.8% (inactive),99.5,98.4,102% (inactive),100,105,102% (inactive),100% (inactive),96.5% (inactive),98.1,94.4
Cc1cc(=O)n(-c2ccc3ccccc3n2)[nH]1,106% (inactive),109,103,115% (inactive),120,116,102% (inactive),99.6% (inactive),112% (inactive),114,107
Cc1nnc(NC(=O)c2nc(S(=O)(=O)Cc3ccccc3)ncc2Cl)s1,95.1% (inactive),96.7,93.7,96.5% (inactive),99,98.4,99.3% (inactive),103% (inactive),104% (inactive),103,104
Cc1ccc(-n2nnnc2C(Cl)(Cl)c2nnnn2-c2ccc(C)cc2)cc1,99.7% (inactive),98.8,98.6,136% (inactive),120,139,112% (inactive),100% (inactive),105% (inactive),106,100

# — PubChem BioAssay
